Measurements from ChEMBL document CHEMBL1154691, “Synthesis and evaluation of a new generation of orally efficacious benzimidazole-based poly(ADP-ribose) polymerase-1 (PARP-1) inhibitors as anticancer agents” (J Med Chem, 2009).

Test system: not listed separately
Assay: Cmax in CD1 mouse at 10 mg/kg, po
Type: ADME, organism-based
Design: dose 10 mg/kg, route oral
Details: in vivo
Procedure, shortened: (§1)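 Male CD-1 mice (26-30 g) were dosed iv via the tail vein or po by gavage. Blood was taken by cardiac puncture after CO₂ asphyxiation at set times. Plasma proteins were precipitated with acidified methanol. Samples were quantified by LC-ESI-MS against external standards from spiked control plasma.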

SMILES	Cmax
NC(=O)c1cccc2[nH]c(-c3ccc(-c4cnco4)cc3)nc12	70 nM
NC(=O)c1cccc2[nH]c(-c3ccc(-c4nnco4)cc3)nc12	2700 nM
NC(=O)c1cccc2[nH]c(-c3ccc(-c4cccnc4)cc3)nc12	2200 nM
NC(=O)c1cccc2[nH]c(-c3ccc(-c4ccccn4)cc3)nc12	1800 nM
NC(=O)c1cccc2[nH]c(-c3ccc(-c4ccncc4)cc3)nc12	760 nM

Test system: not listed separately
Assay: Clearance in CD1 mouse at 3.0 mg/kg, iv
Type: ADME, organism-based
Design: dose 3 mg/kg, route intravenous
Details: in vivo
Procedure, shortened: as §1

SMILES	clearance
NC(=O)c1cccc2[nH]c(-c3ccc(-c4ncc[nH]4)cc3)nc12	533 mL/min/kg
NC(=O)c1cccc2[nH]c(-c3ccc(-c4cnco4)cc3)nc12	300 mL/min/kg
NC(=O)c1cccc2[nH]c(-c3ccc(-c4nnco4)cc3)nc12	55 mL/min/kg
NC(=O)c1cccc2[nH]c(-c3ccc(-c4cccnc4)cc3)nc12	147 mL/min/kg
NC(=O)c1cccc2[nH]c(-c3ccc(-c4ccccn4)cc3)nc12	123 mL/min/kg
NC(=O)c1cccc2[nH]c(-c3ccc(-c4ccncc4)cc3)nc12	167 mL/min/kg

Test system: B16-F10
Assay: Antitumor activity against mouse B16F10 cells implanted in C57BL/6 mouse at 10 mg/kg, po BID for 5 days measured on day 16 in presence of DNA alkylating agent temozolomide
Type: functional
Details: B16-F10, read-out: TGI
Procedure, shortened: (§2)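 B16F10 syngeneic model: cells in Matrigel (1:1) were injected sc into the flank at 6 × 10⁴ cells per mouse. Recipients were female C57BL/6 mice, 6-8 weeks old, 18-20 g. Temozolomide was given po q.d. at 50 mg/kg/day for 5 consecutive days. Over the same period the PARP inhibitor was given po b.i.d. Read-out was relative tumor growth inhibition on the stated day.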

SMILES	inhibition in vivo at 10 mg/kg
NC(=O)c1cccc2[nH]c(-c3ccc(-c4ccccn4)cc3)nc12	83%

Test system: B16-F10
Assay: Antitumor activity against mouse B16F10 cells implanted in C57BL/6 mouse at 30 mg/kg, po BID for 5 days measured on day 16 in presence of DNA alkylating agent temozolomide
Type: functional
Details: B16-F10, read-out: TGI
Procedure, shortened: as §2

SMILES	inhibition in vivo at 30 mg/kg
NC(=O)c1cccc2[nH]c(-c3ccc(-c4ccccn4)cc3)nc12	72%

Test system: B16-F10
Assay: Antitumor activity against mouse B16F10 cells implanted in C57BL/6 mouse at 3 mg/kg, po BID for 5 days measured on day 16 in presence of DNA alkylating agent temozolomide
Type: functional
Details: read-out: TGI

SMILES	inhibition in vivo at 3 mg/kg
NC(=O)c1cccc2[nH]c(-c3ccc(-c4ccccn4)cc3)nc12	66%

Test system: B16-F10
Assay: Antitumor activity against mouse B16F10 cells implanted in C57BL/6 mouse at 60 mg/kg, po BID for 5 days measured on day 12 in presence of DNA alkylating agent temozolomide
Type: functional
Details: read-out: TGI
Procedure, shortened: as §2

SMILES	inhibition in vivo at 60 mg/kg
NC(=O)c1cccc2[nH]c(-c3ccc(-c4nnco4)cc3)nc12	67%

Test system: B16-F10
Assay: Antitumor activity against mouse B16F10 cells implanted in C57BL/6 mouse at 50 mg/kg, po QD for 5 days measured on day 16
Type: functional
Details: read-out: TGI

SMILES	inhibition in vivo at 50 mg/kg
Cn1nnc2c(C(N)=O)ncn2c1=O [TEMOZOLOMIDE]	56%

Test system: B16-F10
Assay: Antitumor activity against mouse B16F10 cells implanted in C57BL/6 mouse at 3 mg/kg, po BID for 5 days measured on day 19 in presence of DNA alkylating agent temozolomide
Type: functional
Details: read-out: TGI

SMILES	inhibition in vivo at 3 mg/kg
NC(=O)c1cccc2[nH]c(-c3ccc(-c4ccccn4)cc3)nc12	23%

Test system: B16-F10
Assay: Antitumor activity against mouse B16F10 cells implanted in C57BL/6 mouse at 30 mg/kg, po BID for 5 days measured on day 12 in presence of DNA alkylating agent temozolomide
Type: functional
Details: read-out: TGI
Procedure, shortened: as §2

SMILES	inhibition in vivo at 30 mg/kg
NC(=O)c1cccc2[nH]c(-c3ccc(-c4nnco4)cc3)nc12	59%

Biological target: T1, Poly [ADP-ribose] polymerase 1 (Homo sapiens, UniProt P09874)
Assay: Inhibition of PARP1 by scintillation counting
Details: not given

T1 sequence (P09874 whole entry): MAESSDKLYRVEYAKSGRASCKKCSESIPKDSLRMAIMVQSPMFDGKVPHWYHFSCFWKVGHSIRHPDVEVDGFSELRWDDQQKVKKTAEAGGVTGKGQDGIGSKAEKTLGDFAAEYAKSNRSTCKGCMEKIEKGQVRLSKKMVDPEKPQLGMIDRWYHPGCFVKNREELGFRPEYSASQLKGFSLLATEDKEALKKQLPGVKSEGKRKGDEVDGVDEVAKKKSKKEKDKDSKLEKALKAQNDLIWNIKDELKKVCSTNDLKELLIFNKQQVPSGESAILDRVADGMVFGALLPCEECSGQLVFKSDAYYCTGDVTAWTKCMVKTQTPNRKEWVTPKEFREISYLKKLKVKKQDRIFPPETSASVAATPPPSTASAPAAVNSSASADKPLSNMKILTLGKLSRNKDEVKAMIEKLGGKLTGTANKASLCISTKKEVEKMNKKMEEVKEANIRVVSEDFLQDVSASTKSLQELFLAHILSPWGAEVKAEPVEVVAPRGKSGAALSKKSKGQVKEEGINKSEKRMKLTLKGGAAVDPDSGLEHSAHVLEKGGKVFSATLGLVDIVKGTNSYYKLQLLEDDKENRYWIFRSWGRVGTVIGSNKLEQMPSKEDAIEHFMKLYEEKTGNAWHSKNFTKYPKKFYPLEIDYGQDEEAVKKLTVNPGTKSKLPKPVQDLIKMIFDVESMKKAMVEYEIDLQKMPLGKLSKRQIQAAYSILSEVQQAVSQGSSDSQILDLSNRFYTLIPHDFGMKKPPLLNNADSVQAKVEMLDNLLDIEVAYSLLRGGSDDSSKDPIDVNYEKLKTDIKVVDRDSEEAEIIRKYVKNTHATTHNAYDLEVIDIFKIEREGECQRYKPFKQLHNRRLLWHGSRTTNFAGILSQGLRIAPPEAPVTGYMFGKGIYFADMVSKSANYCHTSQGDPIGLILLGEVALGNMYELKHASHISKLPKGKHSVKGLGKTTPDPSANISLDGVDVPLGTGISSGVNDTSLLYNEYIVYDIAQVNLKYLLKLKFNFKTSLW

SMILES	Ki
NC(=O)c1cccc2[nH]c(-c3ccc(-c4ncc[nH]4)cc3)nc12	2.2 nM
NC(=O)c1cccc2[nH]c(-c3ccc(-c4cnco4)cc3)nc12	0.76 nM
NC(=O)c1cccc2[nH]c(-c3ccc(-c4nnn[nH]4)cc3)nc12	20 nM
NC(=O)c1cccc2[nH]c(-c3ccc(-c4ccno4)cc3)nc12	10 nM
NC(=O)c1cccc2[nH]c(-c3ccc(-c4nnco4)cc3)nc12	1 nM
NC(=O)c1cccc2[nH]c(-c3ccc(-c4cn5ccc(C(F)(F)F)cc5n4)cc3)nc12	6.8 nM
NC(=O)c1cccc2[nH]c(-c3ccc(-c4nc(=S)o[nH]4)cc3)nc12	3.8 nM

Test system: not listed separately
Assay: Half life in CD1 mouse at 3.0 mg/kg, iv
Type: ADME, organism-based
Design: dose 3 mg/kg, route intravenous
Details: in vivo
Procedure, shortened: as §1

SMILES	half-life
NC(=O)c1cccc2[nH]c(-c3ccc(-c4ncc[nH]4)cc3)nc12	33.6 min
NC(=O)c1cccc2[nH]c(-c3ccc(-c4cnco4)cc3)nc12	58.2 min
NC(=O)c1cccc2[nH]c(-c3ccc(-c4nnco4)cc3)nc12	21.6 min
NC(=O)c1cccc2[nH]c(-c3ccc(-c4cccnc4)cc3)nc12	34.8 min
NC(=O)c1cccc2[nH]c(-c3ccc(-c4ccccn4)cc3)nc12	37.2 min
NC(=O)c1cccc2[nH]c(-c3ccc(-c4ccncc4)cc3)nc12	24 min

Test system: not listed separately
Assay: AUC in CD1 mouse at 3.0 mg/kg, iv
Type: ADME, organism-based
Design: dose 3 mg/kg, route intravenous
Details: plasma
Procedure, shortened: as §1

SMILES	AUC
NC(=O)c1cccc2[nH]c(-c3ccc(-c4ncc[nH]4)cc3)nc12	0.31 µM·h
NC(=O)c1cccc2[nH]c(-c3ccc(-c4cnco4)cc3)nc12	0.54 µM·h
NC(=O)c1cccc2[nH]c(-c3ccc(-c4nnco4)cc3)nc12	3 µM·h
NC(=O)c1cccc2[nH]c(-c3ccc(-c4cccnc4)cc3)nc12	1.1 µM·h
NC(=O)c1cccc2[nH]c(-c3ccc(-c4ccccn4)cc3)nc12	1.3 µM·h
NC(=O)c1cccc2[nH]c(-c3ccc(-c4ccncc4)cc3)nc12	0.94 µM·h

Test system: not listed separately
Assay: Oral bioavailability in CD1 mouse at 10 mg/kg
Type: ADME, organism-based
Details: in vivo
Procedure, shortened: as §1

SMILES	bioavailability
NC(=O)c1cccc2[nH]c(-c3ccc(-c4ncc[nH]4)cc3)nc12	0%
NC(=O)c1cccc2[nH]c(-c3ccc(-c4cnco4)cc3)nc12	6%
NC(=O)c1cccc2[nH]c(-c3ccc(-c4nnco4)cc3)nc12	41%
NC(=O)c1cccc2[nH]c(-c3ccc(-c4cccnc4)cc3)nc12	73%
NC(=O)c1cccc2[nH]c(-c3ccc(-c4ccccn4)cc3)nc12	141%
NC(=O)c1cccc2[nH]c(-c3ccc(-c4ccncc4)cc3)nc12	44%

Biological target: T1, Poly [ADP-ribose] polymerase 1
Assay: Inhibition of PARP1 in human C41 cells after 30 mins by cell-based assay
Details: not given

SMILES	EC50
NC(=O)c1cccc2[nH]c(-c3ccc(-c4ncc[nH]4)cc3)nc12	2.2 nM
NC(=O)c1cccc2[nH]c(-c3ccc(-c4cnco4)cc3)nc12	0.99 nM
NC(=O)c1cccc2[nH]c(-c3ccc(-c4ccno4)cc3)nc12	> 1000 nM
NC(=O)c1cccc2[nH]c(-c3ccc(-c4nnco4)cc3)nc12	3.7 nM
NC(=O)c1cccc2[nH]c(-c3ccc(-c4cn5ccc(C(F)(F)F)cc5n4)cc3)nc12	20 nM
NC(=O)c1cccc2[nH]c(-c3ccc(-c4nc(=S)o[nH]4)cc3)nc12	328 nM

Test system: not listed separately
Assay: AUC in CD1 mouse at 10 mg/kg, po
Type: ADME, organism-based
Design: dose 10 mg/kg, route oral
Details: plasma
Procedure, shortened: as §1

SMILES	AUC
NC(=O)c1cccc2[nH]c(-c3ccc(-c4cnco4)cc3)nc12	0.11 µM·h
NC(=O)c1cccc2[nH]c(-c3ccc(-c4nnco4)cc3)nc12	4 µM·h
NC(=O)c1cccc2[nH]c(-c3ccc(-c4cccnc4)cc3)nc12	2.7 µM·h
NC(=O)c1cccc2[nH]c(-c3ccc(-c4ccccn4)cc3)nc12	6.1 µM·h
NC(=O)c1cccc2[nH]c(-c3ccc(-c4ccncc4)cc3)nc12	1.4 µM·h

Test system: B16-F10
Assay: Antitumor activity against mouse B16F10 cells implanted in C57BL/6 mouse at 30 mg/kg, po BID for 5 days measured on day 19 in presence of DNA alkylating agent temozolomide
Type: functional
Details: read-out: TGI
Procedure, shortened: as §2

SMILES	inhibition in vivo at 30 mg/kg
NC(=O)c1cccc2[nH]c(-c3ccc(-c4nnco4)cc3)nc12	72%
NC(=O)c1cccc2[nH]c(-c3ccc(-c4ccccn4)cc3)nc12	70%

Test system: B16-F10
Assay: Antitumor activity against mouse B16F10 cells implanted in C57BL/6 mouse at 60 mg/kg, po BID for 5 days measured on day 19 in presence of DNA alkylating agent temozolomide
Type: functional
Details: read-out: TGI
Procedure, shortened: as §2

SMILES	inhibition in vivo at 60 mg/kg
NC(=O)c1cccc2[nH]c(-c3ccc(-c4nnco4)cc3)nc12	81%

Test system: B16-F10
Assay: Antitumor activity against mouse B16F10 cells implanted in C57BL/6 mouse at 10 mg/kg, po BID for 5 days measured on day 19 in presence of DNA alkylating agent temozolomide
Type: functional
Details: read-out: TGI
Procedure, shortened: as §2

SMILES	inhibition in vivo at 10 mg/kg
NC(=O)c1cccc2[nH]c(-c3ccc(-c4nnco4)cc3)nc12	53%
NC(=O)c1cccc2[nH]c(-c3ccc(-c4ccccn4)cc3)nc12	32%

Test system: not listed separately
Assay: Volume of distribution in CD1 mouse at 3.0 mg/kg, iv
Type: ADME, organism-based
Design: dose 3 mg/kg, route intravenous
Details: in vivo
Procedure, shortened: as §1

SMILES	Vd
NC(=O)c1cccc2[nH]c(-c3ccc(-c4ncc[nH]4)cc3)nc12	26 L/kg
NC(=O)c1cccc2[nH]c(-c3ccc(-c4cnco4)cc3)nc12	26 L/kg
NC(=O)c1cccc2[nH]c(-c3ccc(-c4nnco4)cc3)nc12	1.7 L/kg
NC(=O)c1cccc2[nH]c(-c3ccc(-c4cccnc4)cc3)nc12	7.3 L/kg
NC(=O)c1cccc2[nH]c(-c3ccc(-c4ccccn4)cc3)nc12	6.6 L/kg
NC(=O)c1cccc2[nH]c(-c3ccc(-c4ccncc4)cc3)nc12	5.9 L/kg

Test system: B16-F10
Assay: Antitumor activity against mouse B16F10 cells implanted in C57BL/6 mouse at 10 mg/kg, po BID for 5 days measured on day 12 in presence of DNA alkylating agent temozolomide
Type: functional
Details: read-out: TGI
Procedure, shortened: as §2

SMILES	inhibition in vivo at 10 mg/kg
NC(=O)c1cccc2[nH]c(-c3ccc(-c4nnco4)cc3)nc12	57%

Test system: B16-F10
Assay: Antitumor activity against mouse B16F10 cells implanted in C57BL/6 mouse at 50 mg/kg, po QD for 5 days measured on day 12
Type: functional
Details: read-out: TGI

SMILES	inhibition in vivo at 50 mg/kg
Cn1nnc2c(C(N)=O)ncn2c1=O [TEMOZOLOMIDE]	43%
